From ChEMBL document CHEMBL5104210, “Discovery of antipsychotic loxapine derivatives against intracellular multidrug-resistant bacteria” (RSC Med Chem, 2022)

Experiments:
Salmonella typhimurium = assay: Antibacterial activity against intracellular multidrug-resistant Salmonella typhimurium ATCC14028 infected in mouse RAW264.7 cells assessed as reduction in intracellular bacterial survival level by RFP staining based high-content image analysis; assay type: functional, organism-based, Salmonella enterica subsp. enterica serovar Typhimurium; settings: Salmonella enterica, ATCC14028, RAW264.7
In short: (§1)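 RAW264.7 cells were seeded for 20 h, then infected for 1 h at MOI 50 with RFP-expressing bacteria (2 h subculture, OD600 0.6 ≈ 1×10^8 CFU/mL). Gentamicin 100 mg/L was given for 1 h, then compound plus 20 mg/L gentamicin for 24 h. Cells were stained with CellTracker Green, fixed, and stained with DAPI. Whole-well high-content imaging gave intracellular RFP intensity for EC50 and DAPI nuclei counts for CC50.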

[1] = Cytotoxicity against mouse RAW264.7 cells assessed as reduction in number of cells by DAPI staining based high-content image analysis; assay type: toxicity, cell-based
In short: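 RAW264.7 seeded 20 h, infected 1 h with RFP-expressing S. Typhimurium (MOI 50), 100 mg/L gentamicin 1 h, then compound with 20 mg/L gentamicin 24 h. Cells stained with CellTracker Green, fixed in 3.7% formaldehyde, DAPI 0.2 mg/L. Whole-well high-content imaging at 10×; viable cells counted as DAPI-stained nuclei; CC50 calculated.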

[2] = Selectivity ratio of CC50 for cytotoxicity against mouse RAW264.7 cells to EC50 for antibacterial activity against intracellular multidrug-resistant Salmonella typhimurium ATCC14028 infected in mouse RAW264.7 cells; assay type: toxicity, cell-based; settings: read-out: Ratio CC50/EC50; in short: as §1

Structure (SMILES)	EC50 (Salmonella typhimurium)	CC50 [1]	selectivity ratio [2]
CN(C)CCNC1=Nc2ccccc2Oc2ccc(Cl)cc21	3.65 µM	34.6 µM	9.5
Clc1ccc2c(c1)C(NCCCN1CCCCC1)=Nc1ccccc1O2	1.12 µM	19.6 µM	17.5
Clc1ccc2c(c1)C(NCCN1CCOCC1)=Nc1ccccc1O2	32 µM	84.7 µM	2.6
CCCCCNC1=Nc2ccccc2Oc2ccc(Cl)cc21	54.1 µM	72.7 µM	1.3
CC(C)CCNC1=Nc2ccccc2Oc2ccc(Cl)cc21	55.1 µM	70.1 µM	1.3
Oc1ccc(CCNC2=Nc3ccccc3Oc3ccc(Cl)cc32)cc1	33.5 µM	52.1 µM	1.6
O=C(O)c1cn(C2CC2)c2cc(N3CCNCC3)c(F)cc2c1=O [CIPROFLOXACIN]	0.15 µM	–	–
Clc1ccc2c(c1)C(NCCc1ccncc1)=Nc1ccccc1O2	18.5 µM	51.1 µM	2.8
Clc1ccc2c(c1)C(NCc1ccccc1)=Nc1ccccc1O2	19.7 µM	60.8 µM	3.1
Clc1ccc2c(c1)C(NCCCN1CCCC1)=Nc1ccccc1O2	1.12 µM	16.3 µM	14.6
CN1CCCC1CCNC1=Nc2ccccc2Oc2ccc(Cl)cc21 (configuration not stated)	1.22 µM	23 µM	18.9
Clc1ccc2c(c1)C(NCCN1CCCCC1)=Nc1ccccc1O2	4.34 µM	22.2 µM	5.1
Clc1ccc(CCNC2=Nc3ccccc3Oc3ccc(Cl)cc32)cc1	53.5 µM	> 90 µM	> 1.7
